PMC5901702 (Journal of biomolecular screening, 2012)

Molecular target: T1, rat IDE (Rattus norvegicus, UniProt P35559)
T1 sequence (P35559 1-1019): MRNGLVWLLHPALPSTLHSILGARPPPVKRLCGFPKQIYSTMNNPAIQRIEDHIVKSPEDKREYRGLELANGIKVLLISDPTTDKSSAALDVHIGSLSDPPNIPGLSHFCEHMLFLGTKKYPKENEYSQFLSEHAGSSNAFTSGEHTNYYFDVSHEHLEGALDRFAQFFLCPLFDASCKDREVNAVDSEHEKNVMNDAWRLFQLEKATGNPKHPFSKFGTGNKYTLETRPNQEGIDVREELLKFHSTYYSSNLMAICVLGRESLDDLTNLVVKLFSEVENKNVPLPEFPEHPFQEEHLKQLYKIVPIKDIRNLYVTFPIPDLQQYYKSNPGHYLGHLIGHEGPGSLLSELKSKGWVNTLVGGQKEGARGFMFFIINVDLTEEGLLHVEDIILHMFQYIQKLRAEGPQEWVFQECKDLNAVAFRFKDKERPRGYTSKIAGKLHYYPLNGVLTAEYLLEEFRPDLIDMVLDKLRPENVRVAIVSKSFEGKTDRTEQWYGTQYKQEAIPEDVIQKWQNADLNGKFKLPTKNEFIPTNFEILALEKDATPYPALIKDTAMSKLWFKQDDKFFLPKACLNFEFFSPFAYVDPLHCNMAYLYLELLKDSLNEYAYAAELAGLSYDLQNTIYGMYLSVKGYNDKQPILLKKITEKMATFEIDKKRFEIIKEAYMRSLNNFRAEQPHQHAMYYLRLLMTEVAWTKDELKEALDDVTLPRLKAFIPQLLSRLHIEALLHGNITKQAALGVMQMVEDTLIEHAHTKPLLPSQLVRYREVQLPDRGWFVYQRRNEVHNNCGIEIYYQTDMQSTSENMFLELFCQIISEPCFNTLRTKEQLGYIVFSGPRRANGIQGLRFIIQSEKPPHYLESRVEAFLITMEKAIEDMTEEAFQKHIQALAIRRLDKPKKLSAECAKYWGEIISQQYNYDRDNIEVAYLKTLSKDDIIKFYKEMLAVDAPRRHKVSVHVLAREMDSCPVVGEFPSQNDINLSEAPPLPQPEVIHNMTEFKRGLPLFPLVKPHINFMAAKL
Experiment: Thermal melt
Type: binding
Conditions: 100 µM compound; rat IDE 0.5 µM; 28 to 70 °C
Outline: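 Thermal shift: recombinant rat IDE (0.5 µM) with 5× SYPRO Orange in 0.1 M KPi pH 7.6, plus DMSO or compound (100 µM). Samples were held 60 min in the dark at room temperature under mineral oil, then heated 28–70 °C in 1–3 °C steps. Fluorescence was read at 465/590 nm. Tm came from a four-parameter variable-slope sigmoidal fit.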

Compound: O=S(=O)(O)c1cc(O)c2c(O)c(N=Nc3cccc4ccccc34)c(S(=O)(=O)O)cc2c1 [Compound 3]
- shift in thermal melting profile (Tm) of IDE: substantial shift in the melting profile
